Assay results from different studies.
CDK3: Cyclin-dependent kinase 3 (CDK3, Homo sapiens, UniProt Q00526)
CDK3 with cyclin E1: Cyclin-dependent kinase 3, with cyclin E1 (CDK3, Homo sapiens, UniProt Q00526)
CDK3 with cyclin E: Cyclin-dependent kinase 3, with cyclin E (CDK3, Homo sapiens, UniProt Q00526)

CO[C@@H](C)c1c(Nc2ccc([C@@H](N(C)C(=O)C3CCS(=O)(=O)CC3)C(F)(F)F)cc2)cnc2cc(Cl)nn12  remaining binding (CDK3; cell-free assay, competition with immobilised ligand; 1 µM): 88%
O=C(CSc1nc2nccnc2c(=O)n1CCc1ccccc1)Nc1nccs1  inhibition (CDK3 with cyclin E1; enzyme activity, inhibitor; 10 µM): -19%
COc1cc(Cl)c(C(=O)N[C@@H](CN[C@H]2CC[C@@H](N)CC2)Cc2ccc(C#N)cc2)cc1-c1ccc(CN[C@H](C)c2ccc(C)cc2)o1  remaining activity (CDK3 with cyclin E; enzyme activity, inhibitor; 1 µM): 99%
O=C(Nc1cnn(-c2csc(C(=O)NC3COC3)c2)c1)Nc1c(F)cccc1Cl  remaining activity (CDK3 with cyclin E; enzyme activity, inhibitor; 5 µM): 92.2%
CNC(=O)c1cc(Oc2ccc(NC(=O)Nc3ccc(Cl)c(C(F)(F)F)c3)cc2)ccn1  inhibition (CDK3 with cyclin E; enzyme activity, inhibitor; 0.3 µM): -6%
CS(=O)(=O)NCC[C@H](NC(=O)c1cncc2c1cnn2-c1ccc(F)cc1)c1ccnc(S(C)(=O)=O)c1  remaining binding (CDK3; cell-free assay, competition with immobilised ligand; 1 µM): 100%
Cc1sc(C(=O)NC2COC2)cc1-n1cc(NC(=O)Nc2c(F)cccc2Cl)cn1  remaining activity (Cyclin-dependent kinase 3, with cyclin E2 (CDK3, Homo sapiens, UniProt Q00526); enzyme activity, inhibitor; 10 µM): 103%
Cc1nccc(COC(=O)N2C[C@@H]3[C@@H](CNC(=O)c4ccc5[nH]nnc5c4)[C@@H]3C2)n1  remaining binding (CDK3; cell-free assay, competition with immobilised ligand; 1 µM): 97%
Cc1ccc(-n2nc(C(C)(C)C)cc2NC(=O)Nc2ccc(OCCN3CCOCC3)c3ccccc23)cc1  inhibition (CDK3 with cyclin E; enzyme activity, inhibitor; 10 µM): -10%
O=C(NCc1ncc(C(F)(F)F)cc1Cl)c1ccc2c(c1)C1(CCS(=O)(=O)CC1)[C@@H](C1CC1)N2S(=O)(=O)c1ccc(F)cc1  remaining binding (CDK3; cell-free assay, competition with immobilised ligand; 1 µM): 41%
CC(C)(C)c1nc2c(s1)c1nc(N)ncc1c1ccc(NS(=O)(=O)c3c(F)cccc3F)c(F)c12  remaining activity (CDK3 with cyclin E1; enzyme activity, inhibitor, radiometric; 1 µM): 98%
Nc1ncnc2occ(-c3ccc(NC(=O)Nc4cc(C(F)(F)F)ccc4F)cc3)c12  remaining signal (CDK3; cell-free assay, inhibitor; 20 µM): 0.05%
Cc1nc(C2CCN(C(=O)c3ccc(OC(F)(F)F)cc3N)CC2)c2ncc(N3CCN(C)CC3)cc2n1  remaining binding (CDK3; cell-free assay, competition with immobilised ligand; 1 µM): 100%
O=C(Nc1cnn(-c2csc(C(=O)NC3COC3)c2)c1)Nc1ccccc1Cl  remaining activity (CDK3 with cyclin E; enzyme activity, inhibitor; 5 µM): 107%
Cc1ccc(C(=O)NCc2ccsc2)cc1C#Cc1cn(C(C)C)c2ncnc(N)c12  activity vs control (CDK3 with cyclin E; enzyme activity, inhibitor; 1 µM): 98%
NS(=O)(=O)c1cc(NC(=O)Cc2ccccc2)ccc1Oc1cccc(Cl)c1  remaining binding (CDK3; cell-free assay, competition with immobilised ligand; 1 µM): 92%
Cc1ccc(Nc2nccc(N(C)c3ccc4c(C)n(C)nc4c3)n2)cc1S(N)(=O)=O  inhibition (CDK3 with cyclin E; enzyme activity, inhibitor; 0.3 µM): -4%
Oc1cccc(-c2nc(N3CCOCC3)c3oc4ncccc4c3n2)c1  remaining signal (CDK3 with cyclin E; cell-free assay; 0.5 µM): 93.9%
CCN(CC)CCNC(=O)c1c(C)[nH]c(/C=C2\C(=O)Nc3ccc(F)cc32)c1C  inhibition (CDK3 with cyclin E; enzyme activity, inhibitor; 10 µM): 41%
Cc1cnc(NC2CCOCC2)nc1-n1cnc(C(=O)NC(CN)c2cc(F)cc(Cl)c2)c1 (stereo not drawn)  remaining activity (CDK3 with cyclin E; enzyme activity, inhibitor, radiometric; 1 µM): 5%
CC(C)(C)c1nc(-c2cccc(NS(=O)(=O)c3c(F)cccc3F)c2F)c(-c2ccnc(N)n2)s1  remaining activity (CDK3 with cyclin E1; enzyme activity, inhibitor, radiometric; 1 µM): 103%
N#CCCc1ccc2c(c1)-c1[nH]c3ccc([N+](=O)[O-])cc3c1CC(=O)N2  remaining signal (CDK3 with cyclin E; cell-free assay; 0.5 µM): 39.7%
COc1cc(-c2cn(C3CCc4c(F)cccc4N(CC(F)(F)F)C3=O)nn2)ccc1-n1cnc(C)c1 (stereo not drawn)  remaining binding (CDK3; cell-free assay, competition with immobilised ligand; 1 µM): 100%
Cc1ccc(NC(=O)c2ccc(C)c(C(F)(F)F)c2)cc1C#Cc1nn(C2CCC(O)CC2)c2ncnc(N)c12 (stereo not drawn)  remaining signal (CDK3 with cyclin E; cell-free assay; 10 µM): 93%
